Results on 14 compounds are retold here after ChEMBL document CHEMBL4428122, “Design, synthesis, and biological characterization of novel PEG-linked dimeric modulators for CXCR4” (Bioorg Med Chem, 2016).

pIC50: −log10 of the molar value. Activity calls are given as the source filed them. No cut-off for these calls is given here. Non-standard residues stand in square brackets, D forms with d. Residues, ends and D or L forms follow the SMILES beside them.

One data set relates to SUP-T1. Nature of the data set: Cytotoxicity against human SupT1 cells at 100 nM. In kind it is cell-based. Particulars: sup-t1, 0.1 µM.
Data set [1] deals with T1, C-X-C chemokine receptor type 4 (Homo sapiens, UniProt P61073). Put plainly: Antagonist activity at CXCR4 in human SupT1 cells assessed as inhibition of CXCL12-induced Ca2+ influx preincubated for 2 to 3 mins prior CXCL12-stimulation by fura-2/AM dye-based fluorescence analysis. In kind it is functional, cell-based. An outline of the steps:
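Fura-2/AM-loaded SUP-T1 cells (2 μM dye, 5 μM probenecid, 30 min; 2 × 10^6 cells/mL in Hepes pH 7.4 saline with Ca2+/Mg2+, glucose, 0.025% BSA) were pre-incubated with peptide for 2–3 min, then stimulated with SDF-1α. Fluorescence was read at ex 340/380 nm, em 510 nm.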

The target in data set [2] is T1, C-X-C chemokine receptor type 4. Nature of the data set: Antagonist activity at CXCR4 in human SupT1 cells assessed as inhibition of CXCL12-induced cell migration at 100 nM preincubated for 2 hrs followed by CXCL12 addition measured after 3 hrs by Cell titer-Blue reagent-based transwell assay. An outline of the steps: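 SUP-T1 cells were washed in RPMI1640 with 0.5% BSA, and 1 × 10^6 cells were incubated with peptide for 2 h. Cells were then seeded in upper transwell chambers (5 μm pores) over a lower chamber with 10 nM SDF-1α, or buffer alone for background. Migration ran 3 h at 37°C. Migrated cells were expressed as % of seeded cells. At least three independent experiments, mean ± S.E.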

Data set [3] shares this target. Put plainly: Binding affinity to CXCR4 (unknown origin) expressed in CHO cells measured after 40 mins by 12G5 antibody competition assay. The conditions noted are these: for pIC50: read-out: IC50. In kind it is cell-based.
Data set [4] has the same target. Put plainly: Agonist activity at CXCR4 in human SupT1 cells assessed as increase in Ca2+ influx by fura-2/AM dye-based fluorescence analysis. In kind it is functional, cell-based. The method, boiled down: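 They were loaded at 10^7 cells/mL with 2 μM fura-2/AM and 5 μM probenecid for 30 min, then resuspended at 2 × 10^6 cells/mL. After a 2 min baseline, peptide was added. Ex 340/380 nm, em 510 nm.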

T1 sequence (P61073 whole entry): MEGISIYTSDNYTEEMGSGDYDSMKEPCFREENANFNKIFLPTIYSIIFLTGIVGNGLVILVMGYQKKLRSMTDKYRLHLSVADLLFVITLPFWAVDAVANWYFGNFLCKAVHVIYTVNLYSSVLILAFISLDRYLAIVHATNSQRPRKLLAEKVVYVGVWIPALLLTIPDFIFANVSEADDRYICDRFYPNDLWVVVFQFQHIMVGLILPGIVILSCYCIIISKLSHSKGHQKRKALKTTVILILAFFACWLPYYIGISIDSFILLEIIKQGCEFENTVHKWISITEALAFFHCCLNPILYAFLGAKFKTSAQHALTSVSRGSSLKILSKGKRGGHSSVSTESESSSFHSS

One may read the inhibition as the change of the read-out against control, counted positive when it falls. For `CC(C)C[C@@H](N)C(=O)NCC(=O)N[C@H](C)C(=O)N[C@H](CO)C(=O)N[C@H](Cc1c[nH]c2ccccc12)C(=O)N[C@H](Cc1cnc[nH]1)C(=O)N[C@H](CCCNC(=N)N)C(=O)N1CCC[C@@H]1C(=O)NCCOCCOCCOCCC(=O)NCCCC[C@H](NC(=O)CCOCCOCCOCCNC(=O)[C@H]1CCCN1C(=O)[C@@H](CCCNC(=N)N)NC(=O)[C@@H](Cc1cnc[nH]1)NC(=O)[C@@H](Cc1c[nH]c2ccccc12)NC(=O)[C@@H](CO)NC(=O)[C@@H](C)NC(=O)CNC(=O)[C@H](N)CC(C)C)C(N)=O`, the Activity entry with SUP-T1 was “Non-Toxic”. The “antagonist activity (qualitative)” value in data set [1] is “Active”. For the same compound, in data set [2], the inhibition worked out at 28%.

What is called pIC50 is the IC50 on a negative log10 scale, so that one unit is a factor of ten. Consider `CC(C)C[C@@H](N)C(=O)NCC(=O)N[C@H](C)C(=O)N[C@H](CO)C(=O)N[C@H](Cc1c[nH]c2ccccc12)C(=O)N[C@H](Cc1cnc[nH]1)C(=O)N[C@H](CCCNC(=N)N)C(=O)N1CCC[C@@H]1C(=O)N[C@H](CC(=O)O)C(=O)N[C@H](CCCCN)C(=O)NC(=O)[C@@H](CCCCN)NC(=O)[C@@H](CC(=O)O)NC(=O)[C@H]1CCCN1C(=O)[C@@H](CCCNC(=N)N)NC(=O)[C@@H](Cc1cnc[nH]1)NC(=O)[C@@H](Cc1c[nH]c2ccccc12)NC(=O)[C@@H](CO)NC(=O)[C@@H](C)NC(=O)CNC(=O)[C@H](N)CC(C)C`, for which the negative-log IC50 (pIC50) in data set [3] is 6.34.

For the compound `CC(C)C[C@@H](N)C(=O)NCC(=O)N[C@H](C)C(=O)N[C@H](CO)C(=O)N[C@H](Cc1c[nH]c2ccccc12)C(=O)N[C@H](Cc1cnc[nH]1)C(=O)N[C@H](CCCNC(=N)N)C(=O)N1CCC[C@@H]1C(=O)N[C@H](C)C(=O)N[C@H](CCCCN)C(=O)NCCOCCOCCOCCC(=O)NCCCC[C@H](NC(=O)CCOCCOCCOCCNC(=O)[C@@H](CCCCN)NC(=O)[C@@H](C)NC(=O)[C@H]1CCCN1C(=O)[C@@H](CCCNC(=N)N)NC(=O)[C@@H](Cc1cnc[nH]1)NC(=O)[C@@H](Cc1c[nH]c2ccccc12)NC(=O)[C@@H](CO)NC(=O)[C@@H](C)NC(=O)CNC(=O)[C@H](N)CC(C)C)C(N)=O`, in the data set on SUP-T1, the Activity entry is listed as “Non-Toxic”. Also, the “antagonist activity (qualitative)” value in data set [1] is “Active”. The inhibition in data set [2] was found to be 21%.

Take `CC(C)C[C@@H](N)C(=O)NCC(=O)N[C@H](C)C(=O)N[C@H](CO)C(=O)N[C@H](Cc1c[nH]c2ccccc12)C(=O)N[C@H](Cc1cnc[nH]1)C(=O)N[C@H](CCCNC(=N)N)C(=O)N1CCC[C@@H]1C(=O)N[C@H](CC(=O)O)C(=O)N[C@H](CCCCN)C(=O)NCCOCCOCCOCCOCCOCCC(=O)N[C@@H](CCCCNC(=O)CCOCCOCCOCCOCCOCCNC(=O)[C@H](CCCNC(=N)N)NC(=O)[C@H](Cc1ccc(O)cc1)NC(=O)[C@H](CO)NC(=O)[C@H](CC(C)C)NC(=O)[C@H](CO)NC(=O)[C@@H](NC(=O)[C@@H]1CCCN1C(=O)[C@@H](N)CCCCN)C(C)C)C(N)=O`: the outcome in data set [4] was inactive.

`CC(C)C[C@@H](N)C(=O)NCC(=O)N[C@H](C)C(=O)N[C@H](CO)C(=O)N[C@H](Cc1c[nH]c2ccccc12)C(=O)N[C@H](Cc1cnc[nH]1)C(=O)N[C@H](CCCNC(=N)N)C(=O)N1CCC[C@@H]1C(=O)N[C@H](CC(=O)O)C(=O)N[C@H](CCCCN)C(=O)NCCOCCOCCOCCC(=O)NCCCC[C@H](NC(=O)CCOCCOCCOCCNC(=O)[C@@H](CCCCN)NC(=O)[C@@H](CC(=O)O)NC(=O)[C@H]1CCCN1C(=O)[C@@H](CCCNC(=N)N)NC(=O)[C@@H](Cc1cnc[nH]1)NC(=O)[C@@H](Cc1c[nH]c2ccccc12)NC(=O)[C@@H](CO)NC(=O)[C@@H](C)NC(=O)CNC(=O)[C@H](N)CC(C)C)C(N)=O`: the Activity result with SUP-T1 is “Non-Toxic”. The inhibition in data set [2] worked out at 67%.

Consider `CC(C)C[C@@H](N)C(=O)NCC(=O)N[C@H](C)C(=O)N[C@H](CO)C(=O)N[C@H](Cc1c[nH]c2ccccc12)C(=O)N[C@H](Cc1cnc[nH]1)C(=O)N[C@H](CCCNC(=N)N)C(=O)N1CCC[C@@H]1C(=O)NCCOCCOCCOCCOCCOCCC(=O)NCCCC[C@H](NC(=O)CCOCCOCCOCCOCCOCCNC(=O)[C@H]1CCCN1C(=O)[C@@H](CCCNC(=N)N)NC(=O)[C@@H](Cc1cnc[nH]1)NC(=O)[C@@H](Cc1c[nH]c2ccccc12)NC(=O)[C@@H](CO)NC(=O)[C@@H](C)NC(=O)CNC(=O)[C@H](N)CC(C)C)C(N)=O`, for which, in the data set on SUP-T1, the Activity entry is listed as “Non-Toxic”. Besides, the inhibition in data set [2] was 34%.

For the compound `CC(C)C[C@@H](N)C(=O)NCC(=O)N[C@H](C)C(=O)N[C@H](CO)C(=O)N[C@H](Cc1c[nH]c2ccccc12)C(=O)N[C@H](Cc1cnc[nH]1)C(=O)N[C@H](CCCNC(=N)N)C(=O)N1CCC[C@@H]1C(=O)N[C@H](CC(=O)O)C(=O)N[C@H](CCCCN)C(=O)NCCOCCOCCOCCOCCOCCC(=O)NCCCC[C@H](NC(=O)CCOCCOCCOCCOCCOCCNC(=O)[C@@H](CCCCN)NC(=O)[C@@H](CC(=O)O)NC(=O)[C@H]1CCCN1C(=O)[C@@H](CCCNC(=N)N)NC(=O)[C@@H](Cc1cnc[nH]1)NC(=O)[C@@H](Cc1c[nH]c2ccccc12)NC(=O)[C@@H](CO)NC(=O)[C@@H](C)NC(=O)CNC(=O)[C@H](N)CC(C)C)C(N)=O`, the Activity result in the data set with SUP-T1 is reported as “Non-Toxic”. The “antagonist activity (qualitative)” value in data set [1] was “Active”.

For `CC(C)C[C@@H](N)C(=O)NCC(=O)N[C@H](C)C(=O)N[C@H](CO)C(=O)N[C@H](Cc1c[nH]c2ccccc12)C(=O)N[C@H](Cc1cnc[nH]1)C(=O)N[C@H](CCCNC(=N)N)C(=O)N[C@H](C)C(=O)N[C@H](CC(=O)O)C(=O)N[C@H](CCCCN)C(=O)NCCOCCOCCOCCC(=O)NCCCC[C@H](NC(=O)CCOCCOCCOCCNC(=O)[C@@H](CCCCN)NC(=O)[C@@H](CC(=O)O)NC(=O)[C@@H](C)NC(=O)[C@@H](CCCNC(=N)N)NC(=O)[C@@H](Cc1cnc[nH]1)NC(=O)[C@@H](Cc1c[nH]c2ccccc12)NC(=O)[C@@H](CO)NC(=O)[C@@H](C)NC(=O)CNC(=O)[C@H](N)CC(C)C)C(N)=O`, the Activity entry with SUP-T1 was “Non-Toxic”. Moreover, in data set [1], the “antagonist activity (qualitative)” value is “Active”. Besides, the inhibition in data set [2] is 23%.

Consider `CC(C)C[C@@H](N)C(=O)NCC(=O)N[C@H](C)C(=O)N[C@H](CO)C(=O)N[C@H](Cc1c[nH]c2ccccc12)C(=O)N[C@H](Cc1cnc[nH]1)C(=O)N[C@H](CCCNC(=N)N)C(=O)N1CCC[C@@H]1C(=O)N[C@H](CC(=O)O)C(=O)N[C@H](CCCCN)C(=O)NCCOCCOCCOCCC(=O)N[C@@H](CCCCNC(=O)CCOCCOCCOCCOCCOCCNC(=O)[C@H](CO)NC(=O)[C@H](CC(C)C)NC(=O)[C@H](CO)NC(=O)[C@@H](NC(=O)[C@@H]1CCCN1C(=O)[C@@H](N)CCCCN)C(C)C)C(N)=O`, for which the outcome in data set [4] was inactive.

With `CC(C)C[C@@H](N)C(=O)NCC(=O)N[C@H](C)C(=O)N[C@H](CO)C(=O)N[C@H](Cc1c[nH]c2ccccc12)C(=O)N[C@H](Cc1cnc[nH]1)C(=O)N[C@H](CCCNC(=N)N)C(=O)N1CCC[C@@H]1C(=O)N[C@H](CC(=O)O)C(=O)N[C@H](CCCCN)C(=O)O` (H-[dL]G[dA][dS][dW][dH][dR][dP][dD][dK]-OH), in data set [3], the negative-log IC50 (pIC50) is 5.70.

For the compound `CC(C)C[C@@H](N)C(=O)NCC(=O)N[C@H](C)C(=O)N[C@H](CO)C(=O)N[C@H](Cc1c[nH]c2ccccc12)C(=O)N[C@H](Cc1cnc[nH]1)C(=O)N[C@H](CCCNC(=N)N)C(=O)N1CCC[C@@H]1C(=O)N[C@H](CC(=O)O)C(=O)N[C@H](CCCCN)C(=O)N[C@H](CCCCNC(=O)[C@H](CCCNC(=N)N)NC(=O)[C@H](Cc1ccc(O)cc1)NC(=O)[C@H](CO)NC(=O)[C@H](CC(C)C)NC(=O)[C@H](CO)NC(=O)[C@@H](NC(=O)[C@@H]1CCCN1C(=O)[C@@H](N)CCCCN)C(C)C)C(N)=O`, the result in data set [4] was Active. In addition, the negative logarithm of the IC50 (pIC50) in data set [3] was 6.30.

On to H-KPVSLSYR-OH, for which, in data set [3] (cho), the IC50 result is given as “Not Active”.

With `CC(C)C[C@@H](N)C(=O)NCC(=O)N[C@H](C)C(=O)N[C@H](CO)C(=O)N[C@H](Cc1c[nH]c2ccccc12)C(=O)N[C@H](Cc1cnc[nH]1)C(=O)N[C@H](CCCNC(=N)N)C(=O)N1CCC[C@@H]1C(=O)N[C@H](CC(=O)O)C(=O)N[C@H](CCCCN)C(=O)NCCOCCOCCOCCC(=O)N[C@@H](CCCCNC(=O)CCOCCOCCOCCNC(=O)[C@H](CC(C)C)NC(=O)[C@H](CO)NC(=O)[C@@H](NC(=O)[C@@H]1CCCN1C(=O)[C@@H](N)CCCCN)C(C)C)C(N)=O`, the result in data set [4] was inactive.

Turning to `CC(C)C[C@@H](N)C(=O)NCC(=O)N[C@H](C)C(=O)N[C@H](CO)C(=O)N[C@H](Cc1c[nH]c2ccccc12)C(=O)N[C@H](Cc1cnc[nH]1)C(=O)N[C@H](CCCNC(=N)N)C(=O)N1CCC[C@@H]1C(=O)N[C@H](CC(=O)O)C(=O)N[C@H](CCCCN)C(=O)NCCOCCOCCOCCOCCOCCOCCOCCC(=O)NCCCC[C@H](NC(=O)CCOCCOCCOCCOCCOCCOCCOCCNC(=O)[C@@H](CCCCN)NC(=O)[C@@H](CC(=O)O)NC(=O)[C@H]1CCCN1C(=O)[C@@H](CCCNC(=N)N)NC(=O)[C@@H](Cc1cnc[nH]1)NC(=O)[C@@H](Cc1c[nH]c2ccccc12)NC(=O)[C@@H](CO)NC(=O)[C@@H](C)NC(=O)CNC(=O)[C@H](N)CC(C)C)C(N)=O`, in the data set on SUP-T1, the Activity result is on record as “Non-Toxic”. Further, the “antagonist activity (qualitative)” value in data set [1] was “Active”. For the same compound, the inhibition in data set [2] was 48%.
